Experimental data published in ChEMBL document CHEMBL1127669, “Conformationally constrained peptides and semipeptides derived from RGD as potent inhibitors of the platelet fibrinogen receptor and platelet aggregation” (J Med Chem, 1994).
Starred links: 1 amine or outer side, 2 acyl side, 3 side chain; linkers in the order of their positions; H or OH if unused. Positions of bridges follow the written chain, without caps; N, C: chain ends. Non-standard residues stand in square brackets, D forms with d. Residues, ends and D or L forms follow the SMILES beside them. *: point of attachment. X2 = O=C(CN([C@@H](CS[*:3])C(=O)[*:2])[*:1])c1ccccc1; X4 = O=C([C@@H](N[*:1])[C@@H](S[*:3])c1ccccc1)[*:2]; X1 = O=C([C@@H](N[*:1])[C@H](S[*:3])c1ccccc1)[*:2]; NMeR = CN[C@@H](CCCNC(=N)N)C(=O)O; Pen = CC(C)(S)[C@H](N)C(=O)O; Pentanoyl = CCCCC(=O)*; Bz = O=C(c1ccccc1)*; X3 = CC(S)C(=O)*

Key:
[1] = biological target: Integrin alpha-IIb/beta-3 (Homo sapiens, UniProt P05106+P08514); assay: Tested for inhibition of fibrinogen binding to purified GPIIb/IIIa isolated from human platelets and reconstituted in liposomes
How it was run: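 Displacement of [¹²⁵I]fibrinogen from purified human platelet GPIIb/IIIa incorporated into phospholipid vesicles. Values without statistical limits come from a single determination.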

[2] = species on record: Canis familiaris; assay: Inhibition of platelet aggregation in canine platelet rich plasma induced by ADP; format: functional, Canis lupus familiaris
How it was run: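 Citrated canine PRP aggregation read optically by light transmittance. Peptide stock was 12 mM in 0.2 M acetic acid. Final 200 µM peptide and 10 µM ADP, pH 7.7, after 5-min preincubation with peptide.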

Chain of Integrin alpha-IIb/beta-3 (P05106 27-788 limits assumed): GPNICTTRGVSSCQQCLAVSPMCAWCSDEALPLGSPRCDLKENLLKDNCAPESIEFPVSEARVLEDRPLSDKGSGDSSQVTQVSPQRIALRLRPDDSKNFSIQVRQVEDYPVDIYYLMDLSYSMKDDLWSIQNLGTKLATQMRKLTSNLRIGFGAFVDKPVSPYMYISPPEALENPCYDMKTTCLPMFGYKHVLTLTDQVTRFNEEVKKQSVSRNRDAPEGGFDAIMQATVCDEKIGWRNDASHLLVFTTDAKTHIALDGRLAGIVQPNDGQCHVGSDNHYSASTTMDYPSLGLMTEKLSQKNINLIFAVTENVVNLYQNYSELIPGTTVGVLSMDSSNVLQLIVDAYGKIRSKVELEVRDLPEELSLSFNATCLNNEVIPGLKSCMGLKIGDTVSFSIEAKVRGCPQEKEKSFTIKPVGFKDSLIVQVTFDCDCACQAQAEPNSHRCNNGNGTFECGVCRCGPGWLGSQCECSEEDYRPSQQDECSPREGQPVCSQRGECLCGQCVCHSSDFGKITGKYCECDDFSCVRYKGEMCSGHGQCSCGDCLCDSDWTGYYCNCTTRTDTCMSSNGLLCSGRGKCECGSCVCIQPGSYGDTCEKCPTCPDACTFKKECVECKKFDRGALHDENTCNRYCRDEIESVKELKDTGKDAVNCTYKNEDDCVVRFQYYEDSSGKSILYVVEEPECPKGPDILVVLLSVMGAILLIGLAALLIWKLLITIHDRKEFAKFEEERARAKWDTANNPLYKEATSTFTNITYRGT
Chain of Integrin alpha-IIb/beta-3 (P08514 32-887 limits assumed): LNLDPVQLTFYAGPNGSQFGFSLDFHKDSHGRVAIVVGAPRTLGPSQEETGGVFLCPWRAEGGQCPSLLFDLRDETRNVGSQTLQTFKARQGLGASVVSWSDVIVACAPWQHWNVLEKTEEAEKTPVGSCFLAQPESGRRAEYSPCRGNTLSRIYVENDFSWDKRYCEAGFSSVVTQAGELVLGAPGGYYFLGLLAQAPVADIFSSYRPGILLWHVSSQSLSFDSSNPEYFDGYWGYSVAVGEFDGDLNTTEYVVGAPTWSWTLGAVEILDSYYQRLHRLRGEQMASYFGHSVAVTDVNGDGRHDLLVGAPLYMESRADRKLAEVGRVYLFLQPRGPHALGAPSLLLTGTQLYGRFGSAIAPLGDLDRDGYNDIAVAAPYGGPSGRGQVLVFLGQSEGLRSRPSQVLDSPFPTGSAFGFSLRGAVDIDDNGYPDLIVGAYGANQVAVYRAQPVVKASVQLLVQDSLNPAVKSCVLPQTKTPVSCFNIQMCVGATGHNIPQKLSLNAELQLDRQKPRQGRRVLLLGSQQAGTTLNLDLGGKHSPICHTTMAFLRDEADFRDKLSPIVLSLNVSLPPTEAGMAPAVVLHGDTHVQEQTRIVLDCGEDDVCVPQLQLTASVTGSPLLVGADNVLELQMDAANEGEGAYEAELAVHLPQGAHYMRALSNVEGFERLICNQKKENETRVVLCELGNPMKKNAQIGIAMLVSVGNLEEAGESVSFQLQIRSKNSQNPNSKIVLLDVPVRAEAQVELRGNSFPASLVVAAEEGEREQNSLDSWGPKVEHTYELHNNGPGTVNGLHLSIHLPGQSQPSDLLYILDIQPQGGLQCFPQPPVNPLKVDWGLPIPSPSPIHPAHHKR
Chain of Integrin alpha-IIb/beta-3 (P08514 891-1039 limits assumed): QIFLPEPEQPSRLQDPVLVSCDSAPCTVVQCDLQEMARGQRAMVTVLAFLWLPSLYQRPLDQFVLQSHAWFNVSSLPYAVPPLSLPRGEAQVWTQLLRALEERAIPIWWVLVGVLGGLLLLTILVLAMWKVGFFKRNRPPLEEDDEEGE

Row | Structure (SMILES) | Ki [1] [µM] | IC50 ([2]; Canis lupus familiaris, Plasma) [nM] | IC50 [2] [nM]
1 | CC(=O)N[C@@H](CCCN=C(N)N)C(=O)NCC(=O)N[C@@H](CC(=O)O)C(N)=O | 4.2 |  | 
2 | CN1C(=O)c2ccccc2SSc2ccccc2NC(=O)[C@H](CC(=O)O)NC(=O)CNC(=O)[C@H]1CCCN=C(N)N |  | 26000 | 
3 | CC(=O)N[C@@H]1CSSC(C)(C)[C@H](C(N)=O)NC(=O)[C@@H](CC(=O)O)NC(=O)CNC(=O)[C@H](CCCNC(=N)N)NC1=O | 0.72 | 4120 | 
4 | CN1CC(=O)N[C@@H](CCCNC(=N)N)C(=O)NCC(=O)N[C@@H](CC(=O)O)C(=O)Nc2ccccc2SSc2ccccc2C1=O | 0.143 | 3460 | 
5 | CC(=O)N[C@@H]1CSSC(C)(C)[C@H](C(N)=O)NC(=O)[C@@H](CC(=O)O)NC(=O)CNC(=O)[C@@H](CCCN=C(N)N)N(Cc2ccccc2)C1=O | > 100 | 7740 | 
6 | CN1C(=O)[C@@H]2CCCN2C(=O)c2ccccc2SSc2ccccc2NC(=O)[C@H](CC(=O)O)NC(=O)CNC(=O)[C@@H]1CCCN=C(N)N | 0.82 | 1010 | 
7 | CN1CC(=O)N(C)[C@@H](CCCN=C(N)N)C(=O)NCC(=O)N[C@@H](CC(=O)O)C(=O)Nc2ccccc2SSc2ccccc2C1=O | 0.0245 | 102 | 
8 | CN1C(=O)c2ccccc2SSCCNC(=O)[C@@H](CC(=O)O)NC(=O)CNC(=O)[C@H]1CCCNC(=N)N | 0.0095 | 236 | 
9 | CC(=O)N[C@@H]1CSSC(C)(C)[C@H](C(N)=O)NC(=O)[C@@H](CC(=O)O)NC(=O)CNC(=O)[C@H](CCCN=C(N)N)N(C)C1=O | 0.082 | 1790 | 
10 | CN1C(=O)c2ccccc2SSc2ccccc2NC(=O)[C@@H](CC(=O)O)NC(=O)CNC(=O)[C@@H]1CCCN=C(N)N |  | 600 | 
11 | CC(=O)N[C@H]1CSSC(C)(C)[C@H](C(N)=O)NC(=O)[C@@H](CC(=O)O)NC(=O)CNC(=O)[C@@H](CCCNC(=N)N)NC1=O | 2.65 | 98700 | 
12 | CC(=O)N[C@@H]1CSSC(C)(C)[C@H](C(N)=O)NC(=O)[C@H](CC(=O)O)NC(=O)CNC(=O)[C@@H](CCCNC(=N)N)NC1=O | > 1000 | > 200000 | 
13 | CC(=O)N[C@H]1CSSC(C)(C)[C@@H](C(N)=O)NC(=O)[C@H](CC(=O)O)NC(=O)CNC(=O)[C@H](CCCNC(=N)N)N(C)C(=O)[C@@H]2CCCN2C1=O | > 10 |  | 
14 | CC(=O)N[C@@H]1CSSC(C)(C)[C@H](C(N)=O)NC(=O)[C@@H](CC(=O)O)NC(=O)CNC(=O)[C@@H](CCCN=C(N)N)N(C)C(=O)[C@@H]2CCCN2C1=O |  | 24400 | 
15 | CC(=O)N[C@H]1CSSC(C)(C)[C@@H](C(=O)O)NC(=O)[C@H](CC(=O)O)NC(=O)CNC(=O)[C@H](CCCN=C(N)N)N(C)C1=O (Ac-C[NMeR]GD[Pen]-OH; disulfide 1-5) | 0.0085 | 80 | 
16 | CC(=O)N[C@H]1CSS[C@H](c2ccccc2)[C@@H](C(N)=O)NC(=O)[C@H](CC(=O)O)NC(=O)CNC(=O)[C@H](CCCN=C(N)N)N(C)C1=O (Ac-C[NMeR]GD[X1]-NH2; disulfide 1-5) | 0.125 | 98 | 
17 | CC(=O)N[C@H]1CSS[C@H](c2ccccc2)[C@@H](C(=O)O)NC(=O)[C@H](CC(=O)O)NC(=O)CNC(=O)[C@H](CCCNC(=N)N)N(C)C1=O (Ac-C[NMeR]GD[X1]-OH; disulfide 1-5) | 0.0021 |  | 
18 | CC(=O)N[C@H]1CSS[C@H](c2ccccc2)[C@@H](C(=O)O)NC(=O)[C@H](CC(=O)O)NC(=O)CNC(=O)[C@H](CCCN=C(N)N)N(C)C1=O (Ac-C[NMeR]GD[X1]-OH; disulfide 1-5) |  | 40 | 
19 | CC(=O)N[C@H]1CSS[C@@H](c2ccccc2)[C@@H](C(N)=O)NC(=O)[C@H](CC(=O)O)NC(=O)CNC(=O)[C@H](CCCNC(=N)N)N(C)C1=O (Ac-C[NMeR]GD[X4]-NH2; disulfide 1-5) | 0.045 |  | 
20 | CC(=O)N[C@H]1CSS[C@@H](c2ccccc2)[C@@H](C(N)=O)NC(=O)[C@H](CC(=O)O)NC(=O)CNC(=O)[C@H](CCCN=C(N)N)N(C)C1=O (Ac-C[NMeR]GD[X4]-NH2; disulfide 1-5) |  | 50 | 
21 | CN1C(=O)[C@@H](NC(=O)c2ccccc2)CSSC(C)(C)[C@@H](C(N)=O)NC(=O)[C@H](CC(=O)O)NC(=O)CNC(=O)[C@@H]1CCCN=C(N)N (Bz-C[NMeR]GD[Pen]-NH2; disulfide 1-5) | 0.0137 | 200 | 
22 | CN1C(=O)[C@@H](N)CSSC(C)(C)[C@@H](C(N)=O)NC(=O)[C@H](CC(=O)O)NC(=O)CNC(=O)[C@@H]1CCCN=C(N)N (H-C[NMeR]GD[Pen]-NH2; disulfide 1-5) | 0.0093 | 200 | 
23 | CN1C(=O)[C@@H](N)CSSC(C)(C)[C@@H](C(=O)O)NC(=O)[C@H](CC(=O)O)NC(=O)CNC(=O)[C@@H]1CCCN=C(N)N (H-C[NMeR]GD[Pen]-OH; disulfide 1-5) | 0.0048 | 120 | 
24 | CN1C(=O)[C@@H](NCC(=O)c2ccccc2)CSSC(C)(C)[C@@H](C(N)=O)NC(=O)[C@H](CC(=O)O)NC(=O)CNC(=O)[C@@H]1CCCN=C(N)N (H-[X2][NMeR]GD[Pen]-NH2; disulfide 1-5) | 0.035 | 280 | 

Row | Structure (SMILES) | Ki [1] [µM] | IC50 ([2]; Canis lupus familiaris, Plasma) [nM] | IC50 [2] [nM]
25 | CCCCC(=O)N[C@H]1CSSC(C)(C)[C@@H](C(N)=O)NC(=O)[C@H](CC(=O)O)NC(=O)CNC(=O)[C@H](CCCN=C(N)N)N(C)C1=O (Pentanoyl-C[NMeR]GD[Pen]-NH2; disulfide 1-5) | 0.026 | 250 | 
26 | CC(S)C(=O)N[C@H]1CSSC(C)(C)[C@@H](C(N)=O)NC(=O)[C@H](CC(=O)O)NC(=O)CNC(=O)[C@H](CCCN=C(N)N)N(C)C1=O (some centres not stated) (X3-C[NMeR]GD[Pen]-NH2; disulfide 1-5) | 0.0243 | 340 | 
27 | CC(=O)N[C@H]1CSSC[C@@H](C(N)=O)NC(=O)[C@H](CC(=O)O)NC(=O)CNC(=O)[C@H](CCCN=C(N)N)NC1=O (single isomer, unassigned) |  | 16200 | 
28 | CC(=O)N[C@H]1CSSC(C)(C)[C@@H](C(N)=O)NC(=O)[C@H](CC(=O)O)NC(=O)CNC(=O)[C@H](CCCN=C(N)N)N(C)C(=O)CNC1=O (single isomer, unassigned) | 0.135 | 360 | 
29 | CC(=O)N[C@H]1CSSC(C)(C)[C@@H](C(N)=O)NC(=O)[C@H](CC(=O)O)NC(=O)CNC(=O)[C@H](CCCN=C(N)N)NC(=O)CNC1=O (single isomer, unassigned) [listing 1 of 2 here] | 0.61 |  | 
30 | CC(=O)N[C@H]1CSSC(C)(C)[C@@H](C(N)=O)NC(=O)[C@H](CC(=O)O)NC(=O)CNC(=O)[C@H](CCCN=C(N)N)NC(=O)CNC1=O (single isomer, unassigned) [listing 2 of 2 here] |  | 11400 | 
31 | CN1C(=O)c2ccccc2SSc2ccccc2NC(=O)[C@H](CC(=O)O)NC(=O)CNC(=O)[C@@H]1CCCN=C(N)N (single isomer, unassigned) |  | 90 | 
32 | CCN1C(=O)[C@@H](NC(C)=O)CSSC(C)(C)[C@@H](C(N)=O)NC(=O)[C@H](CC(=O)O)NC(=O)CNC(=O)[C@@H]1CCCN=C(N)N (single isomer, unassigned) |  | 900 | 
33 | CCN1C(=O)[C@H](NC(C)=O)CSSC(C)(C)[C@H](C(N)=O)NC(=O)[C@@H](CC(=O)O)NC(=O)CNC(=O)[C@H]1CCCNC(=N)N (single isomer, unassigned) | 0.065 |  | 
34 | CC(=O)N[C@H]1CSSC(C)(C)[C@@H](C(N)=O)NC(=O)[C@H](CC(=O)O)NC(=O)CNC(=O)[C@H](CCCNC(=N)N)NC(=O)CN(C)C1=O (single isomer, unassigned) | 0.077 |  | 
35 | CC(=O)N[C@H]1CSSC(C)(C)[C@@H](C(N)=O)NC(=O)[C@H](CC(=O)O)NC(=O)CNC(=O)[C@H](CCCN=C(N)N)NC(=O)CN(C)C1=O (single isomer, unassigned) |  | 1200 | 
36 | N=C(N)NCCC[C@@H]1NC(=O)c2ccccc2SSC[C@@H](C(N)=O)NC(=O)[C@H](CC(=O)O)NC(=O)CNC1=O (single isomer, unassigned) |  | 8080 | 
37 | CC(=O)N[C@H]1CSSc2ccccc2NC(=O)[C@H](CC(=O)O)NC(=O)CNC(=O)[C@H](CCCNC(=N)N)NC1=O (single isomer, unassigned) | 0.28 |  | 
38 | CC(=O)N[C@H]1CSSc2ccccc2NC(=O)[C@H](CC(=O)O)NC(=O)CNC(=O)[C@H](CCCN=C(N)N)NC1=O (single isomer, unassigned) |  | 9710 | 
39 | CC(=O)N[C@H]1CSSc2ccccc2NC(=O)[C@H](CC(=O)O)NC(=O)CNC(=O)[C@H](CCCN=C(N)N)N(C)C1=O (single isomer, unassigned) |  | 170 | 
40 | CC(=O)N[C@H]1CSSc2ccccc2NC(=O)[C@H](CC(=O)O)NC(=O)CNC(=O)[C@H](CCCNC(=N)N)N(C)C1=O (single isomer, unassigned) | 0.026 |  | 
41 | CC(=O)N[C@H]1CSSC(C)(C)[C@@H](C(N)=O)NC(=O)[C@H](CC(=O)O)N(C)C(=O)CNC(=O)[C@H](CCCNC(=N)N)NC1=O (single isomer, unassigned) | 25.3 |  | 
42 | CC(=O)N[C@H]1CSSC(C)(C)[C@@H](C(N)=O)NC(=O)[C@H](CC(=O)O)N(C)C(=O)CNC(=O)[C@H](CCCN=C(N)N)NC1=O (single isomer, unassigned) |  | 137000 | 
43 | CC(=O)N[C@H]1CSSC(C)(C)[C@@H](C(N)=O)NC(=O)[C@H](CC(=O)O)NC(=O)CN(C)C(=O)[C@H](CCCN=C(N)N)NC1=O (single isomer, unassigned) | 1.25 | 73400 | 
44 | CC(=O)N[C@H]1CSSC(C)(C)[C@@H](C(N)=O)NC(=O)[C@H](CC(=O)O)NC(=O)CNC(=O)[C@H](CCCN=C(N)N)N(C)C(=O)CN(C)C1=O (single isomer, unassigned) | 0.02 | 150 | 
45 | CC(=O)N[C@H]1CSSC(C)(C)[C@@H](C(N)=O)NC(=O)[C@H](CC(=O)O)N(C)C(=O)CNC(=O)[C@H](CCCN=C(N)N)N(C)C1=O (single isomer, unassigned) |  | 23400 | 
46 | CC(=O)N[C@H]1CSSC(C)(C)[C@@H](C(N)=O)NC(=O)[C@H](CC(=O)O)N(C)C(=O)CNC(=O)[C@H](CCCNC(=N)N)N(C)C1=O (single isomer, unassigned) | 7.04 |  | 
47 | CC(=O)N[C@@H]1CSSC(C)(C)[C@H](C(N)=O)NC(=O)C(CC(=O)O)NC(=O)CNC(=O)C(CCCN=C(N)N)NC1=O (single isomer, unassigned; 12) |  |  | 4120
